Test results as given in article PMC9753537 (ACS Omega, 2022).

target: urease (Canavalia ensiformis, UniProt P07374); assay: In vitro urease inhibition assay; format: biochemical
Outline: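 Enzyme preincubated with test compound in phosphate buffer (pH 6.8) for 10 min at 37 °C, then phenol and alkali reagents added. Absorbance read at 625 nm, with thiourea as the standard inhibitor. Percent inhibition calculated from absorbance, run in triplicate.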

Chain of urease (P07374 whole entry, looked up): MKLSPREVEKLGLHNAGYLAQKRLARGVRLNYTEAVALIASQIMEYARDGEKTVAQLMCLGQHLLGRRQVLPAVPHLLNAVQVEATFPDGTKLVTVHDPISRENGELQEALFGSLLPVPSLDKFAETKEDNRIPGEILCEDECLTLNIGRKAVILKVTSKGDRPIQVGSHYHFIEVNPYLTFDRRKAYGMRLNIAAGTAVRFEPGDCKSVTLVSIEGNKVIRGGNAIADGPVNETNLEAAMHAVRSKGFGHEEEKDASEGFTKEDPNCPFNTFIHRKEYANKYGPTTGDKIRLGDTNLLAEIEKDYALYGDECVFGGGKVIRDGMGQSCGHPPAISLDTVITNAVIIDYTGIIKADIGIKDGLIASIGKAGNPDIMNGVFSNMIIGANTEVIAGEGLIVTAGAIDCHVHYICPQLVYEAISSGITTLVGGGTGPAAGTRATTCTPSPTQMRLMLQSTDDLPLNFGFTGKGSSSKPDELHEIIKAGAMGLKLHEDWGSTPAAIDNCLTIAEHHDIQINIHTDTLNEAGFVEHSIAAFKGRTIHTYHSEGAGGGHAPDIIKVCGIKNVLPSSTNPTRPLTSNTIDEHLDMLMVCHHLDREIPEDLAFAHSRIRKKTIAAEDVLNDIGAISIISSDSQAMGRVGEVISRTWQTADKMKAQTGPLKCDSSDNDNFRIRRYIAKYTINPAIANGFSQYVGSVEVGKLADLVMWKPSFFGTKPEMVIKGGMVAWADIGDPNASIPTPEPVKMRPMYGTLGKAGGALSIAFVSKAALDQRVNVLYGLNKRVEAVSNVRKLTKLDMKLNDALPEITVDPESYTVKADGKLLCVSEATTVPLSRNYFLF

Row | SMILES | IC50
1 | CC(C(=O)NN=Cc1cccc2ccccc12)c1ccc(-c2ccccc2)c(F)c1 (stereo not drawn) [Compound 4, 2-(2-Fluoro-[1,1′-biphenyl]-4-yl)-N′-(naphthalen-1-ylmethylene)propanehydrazide] | 53.7 ± 3.81 µM
2 | CC(C(=O)NN=Cc1ccc(O)c(O)c1O)c1ccc(-c2ccccc2)c(F)c1 (stereo not drawn) [Compound 5, 2-(2-Fluoro-[1,1′-biphenyl]-4-yl)-N′-(2,3,4-trihydroxybenzylidene)propanehydrazide] | 25.1 ± 1.13 µM
3 | CC(C(=O)NN=Cc1ccccc1N)c1ccc(-c2ccccc2)c(F)c1 (stereo not drawn) [Compound 6, N′-(2-Aminobenzylidene)-2-(2-fluoro-[1,1′-biphenyl]-4-yl)propanehydrazide] | 53.7 ± 3.82 µM
4 | CC(C(=O)NN=Cc1cccc([N+](=O)[O-])c1)c1ccc(-c2ccccc2)c(F)c1 (stereo not drawn) [Compound 7, 2-(2-Fluoro-[1,1′-biphenyl]-4-yl)-N′-(3-nitrobenzylidene)propanehydrazide] | 29.2 ± 1.12 µM
5 | COc1ccc(Br)cc1C=NNC(=O)C(C)c1ccc(-c2ccccc2)c(F)c1 (stereo not drawn) [Compound 8, N′-(5-Bromo-2-methoxybenzylidene)-2-(2-fluoro-[1,1′-biphenyl]-4-yl)propanehydrazide] | 58.3 ± 3.34 µM
6 | COc1ccc(C=NNC(=O)C(C)c2ccc(-c3ccccc3)c(F)c2)c(OC)c1OC (stereo not drawn) [Compound 9, 2-(2-Fluoro-[1,1′-biphenyl]-4-yl)-N′-(2,3,4-trimethoxybenzylidene)propanehydrazide] | 55.8 ± 3.04 µM
7 | CC(C(=O)NN=Cc1cc([N+](=O)[O-])ccc1Cl)c1ccc(-c2ccccc2)c(F)c1 (stereo not drawn) [Compound 10, N′-(2-Chloro-5-nitrobenzylidene)-2-(2-fluoro-[1,1′-biphenyl]-4-yl)propanehydrazide] | 50.7 ± 5.17 µM
8 | CCOc1ccc(C=NNC(=O)C(C)c2ccc(-c3ccccc3)c(F)c2)c(OC)c1 (stereo not drawn) [Compound 11, N′-(4-Ethoxy-2-methoxybenzylidene)-2-(2-fluoro-[1,1′-biphenyl]-4-yl)propanehydrazide] | 52.7 ± 3.56 µM
9 | COc1cc(C=NNC(=O)C(C)c2ccc(-c3ccccc3)c(F)c2)ccc1F (stereo not drawn) [Compound 12, N′-(4-Fluoro-3-methoxybenzylidene)-2-(2-fluoro-[1,1′-biphenyl]-4-yl)propanehydrazide] | 56.1 ± 4.89 µM
10 | CCOc1cc(C=NNC(=O)C(C)c2ccc(-c3ccccc3)c(F)c2)ccc1OC (stereo not drawn) [Compound 13, N′-(3-Ethoxy-4-methoxybenzylidene)-2-(2-fluoro-[1,1′-biphenyl]-4-yl)propanehydrazide] | 81 ± 8.43 µM
11 | COc1cccc(OC)c1C=NNC(=O)C(C)c1ccc(-c2ccccc2)c(F)c1 (stereo not drawn) [Compound 14, N′-(2,6-Dimethoxybenzylidene)-2-(2-fluoro-[1,1′-biphenyl]-4-yl)propanehydrazide] | 55.7 ± 3.71 µM
12 | CC(C(=O)N/N=C/c1ccc([N+](=O)[O-])cc1)c1ccc(-c2ccccc2)c(F)c1 (stereo not drawn) [Compound 15, (E)-2-(2-Fluoro-[1,1′-biphenyl]-4-yl)-N′-(4-nitrobenzylidene)propanehydrazide] | 28.6 ± 1.73 µM
13 | COc1ccc(/C=N/NC(=O)C(C)c2ccc(-c3ccccc3)c(F)c2)c(Cl)c1OC (stereo not drawn) [Compound 16, (E)-N′-(2-Chloro-3,4-dimethoxybenzylidene)-2-(2-fluoro-[1,1′-biphenyl]-4-yl)propanehydrazide] | 55.7 ± 3.82 µM
14 | COc1cc(C=NNC(=O)C(C)c2ccc(-c3ccccc3)c(F)c2)ccc1Oc1ccccc1 (stereo not drawn) [Compound 18, 2-(2-Fluoro-[1,1′-biphenyl]-4-yl)-N′-(3-methoxy-4-phenoxybenzylidene)propanehydrazide] | 26.5 ± 0.44 µM
15 | COc1ccccc1C=NNC(=O)C(C)c1ccc(-c2ccccc2)c(F)c1 (stereo not drawn) [Compound 19, 2-(2-Fluoro-[1,1′-biphenyl]-4-yl)-N′-(2-methoxybenzylidene)propanehydrazide] | 55.7 ± 3.82 µM
16 | CC(C(=O)NN=Cc1ccc(Br)cc1)c1ccc(-c2ccccc2)c(F)c1 (stereo not drawn) [Compound 20, N′-(4-Bromobenzylidene)-2-(2-fluoro-[1,1′-biphenyl]-4-yl)propanehydrazide] | 58.8 ± 3.99 µM
17 | COc1ccc(C=NNC(=O)C(C)c2ccc(-c3ccccc3)c(F)c2)c(F)c1 (stereo not drawn) [Compound 21, N′-(2-Fluoro-4-methoxybenzylidene)-2-(2-fluoro-[1,1′-biphenyl]-4-yl)propanehydrazide] | 89.7 ± 8.35 µM
18 | COc1cc(C=NNC(=O)C(C)c2ccc(-c3ccccc3)c(F)c2)cc(OC)c1Br (stereo not drawn) [Compound 22, N′-(4-Bromo-3,5-dimethoxybenzylidene)-2-(2-fluoro-[1,1′-biphenyl]-4-yl)propanehydrazide] | 90.7 ± 7.71 µM
19 | CC(C(=O)NN=Cc1ccc(Br)cc1F)c1ccc(-c2ccccc2)c(F)c1 (stereo not drawn) [Compound 23, N′-(4-Bromo-2-fluorobenzylidene)-2-(2-fluoro-[1,1′-biphenyl]-4-yl)propanehydrazide] | 86.9 ± 8.71 µM
20 | COc1ccc(OC)c(C=NNC(=O)C(C)c2ccc(-c3ccccc3)c(F)c2)c1 (stereo not drawn) [Compound 24, N′-(2,5-Dimethoxybenzylidene)-2-(2-fluoro-[1,1′-biphenyl]-4-yl)propanehydrazide] | 79.2 ± 7.94 µM
21 | CC(C(=O)NN=Cc1cccc(C(F)(F)F)c1)c1ccc(-c2ccccc2)c(F)c1 (stereo not drawn) [Compound 25, 2-(2-Fluoro-[1,1′-biphenyl]-4-yl)-N′-(3-(trifluoromethyl)benzylidene)propanehydrazide] | 59.5 ± 4.28 µM
22 | CSc1ccc(C=NNC(=O)C(C)c2ccc(-c3ccccc3)c(F)c2)cc1 (stereo not drawn) [Compound 26, 2-(2-Fluoro-[1,1′-biphenyl]-4-yl)-N′-(4-(methylthio)benzylidene)propanehydrazide] | 78 ± 7.63 µM
23 | CC(C(=O)NN=Cc1ccc(O)c(Br)c1)c1ccc(-c2ccccc2)c(F)c1 (stereo not drawn) [Compound 27, N′-(3-Bromo-4-hydroxybenzylidene)-2-(2-fluoro-[1,1′-biphenyl]-4-yl)propanehydrazide] | 80 ± 8.61 µM
24 | CC(C(=O)NN=Cc1ccc(-c2ccccc2)c(F)c1)c1ccc(-c2ccccc2)c(F)c1 (stereo not drawn) [Compound 28, 2-(2-Fluoro-[1,1′-biphenyl]-4-yl)-N′-((2-fluoro-[1,1′-biphenyl]-4-yl)methylene)propanehydrazide] | 58.5 ± 4.28 µM
25 | Cc1ccc(C=NNC(=O)C(C)c2ccc(-c3ccccc3)c(F)c2)s1 (stereo not drawn) [Compound 29, 2-(2-Fluoro-[1,1′-biphenyl]-4-yl)-N′-((5-methylthiophen-2-yl)methylene)propanehydrazide] | 57.5 ± 4.27 µM
26 | CC(C(=O)NN=Cc1cccc(O)c1O)c1ccc(-c2ccccc2)c(F)c1 (stereo not drawn) [Compound 30, N′-(2,3-Dihydroxybenzylidene)-2-(2-fluoro-[1,1′-biphenyl]-4-yl)propanehydrazide] | 18.9 ± 0.61 µM
27 | CC(C(=O)NN=Cc1ccccc1[N+](=O)[O-])c1ccc(-c2ccccc2)c(F)c1 (stereo not drawn) [Compound 31, N′-(2-Nitrobenzylidene)-2-(2-fluoro-[1,1′-biphenyl]-4-yl)propanehydrazide] | 28.1 ± 1.26 µM
